Experimental data taken from ChEMBL document CHEMBL3243988, “Quantitative structure-activity relationships in 2,5-bis(1-aziridinyl)-p-benzoquinone derivatives against leukemia L-1210” (1979).
Activity calls are given as the source filed them. The rule behind the calls is not given here.

What was measured:
Type in all cases: functional
L1210 [1] = assay: Antileukemic activity against mouse L1210 cells allografted in BDF1 mouse assessed as concentration required to increase 40% life span administered for 1 day
Outline: (§1)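 Single-injection schedule: BDF1 mice received 10⁵ L-1210 cells i.p. and one dose on day 1 only, with compound dissolved in DMSO and made up in sterile saline. Survival was compared with controls. MED is the dose yielding 40% ILS; OD is the dose yielding maximal ILS.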

L1210 [2] = assay: Antileukemic activity against mouse L1210 cells allografted in BDF1 mouse
Outline: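 BDF1 mice inoculated intraperitoneally with 10⁵ L-1210 cells. Compounds were dissolved in dimethyl sulfoxide and diluted with sterile physiological saline for injection. Dosing was either chronic (QD days 1-12) or a single injection on day 1. Read-out was increase in life span (ILS) relative to untreated controls.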

L1210 [3] = assay: Antileukemic activity against mouse L1210 cells allografted in BDF1 mouse assessed as concentration required to increase 40% life span administered as continuous injection; conditions: read-out: MED
Outline: (§2)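 Chronic schedule: 10⁵ L-1210 cells given i.p. to BDF1 mice, then treatment once daily on days 1-12 with compound in DMSO diluted with sterile saline. Life span was compared with controls. MED is the dose giving 40% increase in life span; OD is the dose giving maximum ILS.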

L1210 [4] = assay: Antileukemic activity against mouse L1210 cells allografted in BDF1 mouse assessed as concentration required to give maximum increase in life span administered as continuous injection; outline: as §2
L1210 [5] = assay: Chemotherapeutic index, ratio of antileukemic activity against mouse L1210 cells allografted in BDF1 mouse assessed as concentration required to give maximum increase in life span administered as continuous injection to antileukemic activity against mouse L1210 cells allografted in BDF1 mouse assessed as concentration required to increase 40% life span administered as continuous injection
Outline: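 Chemotherapeutic index was taken as OD/MED on the chronic schedule (QD days 1-12) in BDF1 mice bearing 10⁵ i.p.-inoculated L-1210 cells. OD is the dose giving maximum increase in life span; MED is the dose giving 40% ILS versus controls. Compounds were given in DMSO diluted with saline.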

L1210 [6] = assay: Antileukemic activity against mouse L1210 cells allografted in BDF1 mouse assessed as concentration required to give maximum increase in life span administered for 1 day; outline: as §1
L1210 [7] = assay: Antileukemic activity against mouse L1210 cells allografted in BDF1 mouse assessed as concentration required to increase 40% life span administered as qd for 12 days; outline: as §2

In the case of `CCCC1=C(N2CC2)C(=O)C(CCOC(N)=O)=C(N2CC2)C1=O`, the “log(1/C)” value (L1210 [1]) is reported as 4.9.
With `COC(CO)C1=C(N2CC2)C(=O)C(C(CO)OC)=C(N2CC2)C1=O` (stereo unspecified) the Activity (L1210 [2]) was “Active”.
Work on `O=C1C=C(N2CC2)C(=O)C(N2CC2)=C1N1CC1` [TRIAZIQUONE] yielded a minimal effective dose (L1210 [3]) of 0.082 mg/kg, an Activity (L1210 [4]) of 0.15 mg/kg and a TI (L1210 [5]) of 1.8.
With `CC1=C(N2CC2)C(=O)C(CCC(=O)N(C)C)=C(N2CC2)C1=O` the “log(1/C)” value (L1210 [1]) was 5.09 and the “log(1/C)” value (L1210 [6]) was 4.84.
For `COC(COC(N)=O)C1=C(N2CC2)C(=O)C(C(COC(N)=O)OC)=C(N2CC2)C1=O` (stereo unspecified), the Activity (L1210 [2]) was “Active”.
With `CC1=C(N2CC2)C(=O)C(CCCc2ccccc2)=C(N2CC2)C1=O` the “log(1/C)” value (L1210 [6]) was 3.6.
With `COC(CO[C@@H]1O[C@H](COC(C)=O)[C@@H](OC(C)=O)[C@H](OC(C)=O)[C@H]1OC(C)=O)C1=C(N2CC2)C(=O)C(C)=C(N2CC2)C1=O` (stereo partly specified) the Activity (L1210 [2]) was “Active”.
In the case of `CCOC(COC(N)=O)C1=C(N2CC2)C(=O)C(CC)=C(N2CC2)C1=O` (stereo unspecified), the “log(1/C)” value (L1210 [1]) is reported as 5.4.
With `CCC(COC(N)=O)C1=C(N2CC2)C(=O)C(C)=C(N2CC2)C1=O` (stereo unspecified) the “log(1/C)” value (L1210 [6]) was 5.2.
Work on `CO[C@@]12[C@H](COC(N)=O)C3=C(C(=O)C(C)=C(N)C3=O)N1C[C@@H]1N[C@@H]12` [MITOMYCIN] yielded a minimal effective dose (L1210 [3]) of 0.9 mg/kg, an Activity (L1210 [4]) of 2 mg/kg and a TI (L1210 [5]) of 2.2.
For `O=C1C(CCO)=C(N2CC2)C(=O)C(CCO)=C1N1CC1`, the “log(1/C)” value (L1210 [6]) was 5.6.
With `CC1=C(N2CC2)C(=O)C(C(C)C)=C(N2CC2)C1=O` the “log(1/C)” value (L1210 [7]) was 5.6.
`COC(COC(N)=O)C1=C(N2CC2)C(=O)C(C)=C(N2CC2)C1=O` (stereo unspecified) [CARBOQUONE] showed a minimal effective dose (L1210 [3]) of 0.13 mg/kg, an Activity (L1210 [4]) of 0.7 mg/kg and a TI (L1210 [5]) of 5.4.
In the case of `COC(CO)C1=C(N2CC2)C(=O)C(C)=C(N2CC2)C1=O` (stereo unspecified), the “log(1/C)” value (L1210 [7]) is reported as 6.9.
